In PMC11522000 (Nature Microbiology, 2024):
Converted amounts (≈) assume the structure as drawn.

Experiments:
C. parvum = test: Mouse efficacy study; assay type: in vivo, C57BL/6 IFN-γ-knockout mice; conditions: oral 10 mg kg^−1, 5 days; nitazoxanide 100 mg kg^−1
HsPI(4)K = HsPI(4)K (Homo sapiens, UniProt Q9UBF8); test: PI; assay type: biochemical; conditions: HsPI(4)K IC50, 3 μM ATP
P-glycoprotein (MDR1) = test: MDCK MDR1 permeability and efflux; assay type: in vitro ADME; conditions: dog
[1] = Stability in intestinal S9 fraction; assay type: in vitro ADME; conditions: mouse
How it was run: (§1)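 Test compound added to intestinal S9 fraction of each species to start the reaction. Incubated in a shaking water bath at 37 °C, with samples taken at sequential timepoints. Samples quenched with ice-cold acetonitrile and analysed by LC-MS/MS. Half-life calculated from the rate of parent compound depletion.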

Plasma stability [2] = assay type: in vitro ADME; conditions: human
How it was run: (§2)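 Test compound was added to plasma and incubated at 37 °C in a shaking water bath, with samples taken at sequential timepoints. Samples were quenched with ice-cold acetonitrile and analysed by LC-MS/MS, and half-life was calculated from the depletion rate.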

[3] = Hepatocytes metabolic stability; assay type: in vitro ADME; conditions: mouse; for half-life: hepatocytes
How it was run: (§3)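 Test compound was incubated with liver microsomes or hepatocytes of each species, and parent depletion was quantified by LC-MS/MS. From this, in vitro half-life and intrinsic clearance were derived, along with predicted metabolic clearance and hepatic extraction ratio.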

[4] = High-throughput equilibrium solubility; assay type: physicochemical; conditions: thermodynamic from solid
How it was run: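 Equilibrium solubility was measured by a miniaturized shake-flask method with HPLC quantification.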

Cytotoxicity assay = assay type: cell-based, human; conditions: human, HepG2 cells (ATCC CRL-10741), HepG2 CC50, 96 h
CpPI(4)K = target: T1, CpPI(4)K (Cryptosporidium parvum, UniProt Q5CVD3); test: PI; assay type: biochemical, C. parvum
T1 sequence (Q5CVD3 1-1114): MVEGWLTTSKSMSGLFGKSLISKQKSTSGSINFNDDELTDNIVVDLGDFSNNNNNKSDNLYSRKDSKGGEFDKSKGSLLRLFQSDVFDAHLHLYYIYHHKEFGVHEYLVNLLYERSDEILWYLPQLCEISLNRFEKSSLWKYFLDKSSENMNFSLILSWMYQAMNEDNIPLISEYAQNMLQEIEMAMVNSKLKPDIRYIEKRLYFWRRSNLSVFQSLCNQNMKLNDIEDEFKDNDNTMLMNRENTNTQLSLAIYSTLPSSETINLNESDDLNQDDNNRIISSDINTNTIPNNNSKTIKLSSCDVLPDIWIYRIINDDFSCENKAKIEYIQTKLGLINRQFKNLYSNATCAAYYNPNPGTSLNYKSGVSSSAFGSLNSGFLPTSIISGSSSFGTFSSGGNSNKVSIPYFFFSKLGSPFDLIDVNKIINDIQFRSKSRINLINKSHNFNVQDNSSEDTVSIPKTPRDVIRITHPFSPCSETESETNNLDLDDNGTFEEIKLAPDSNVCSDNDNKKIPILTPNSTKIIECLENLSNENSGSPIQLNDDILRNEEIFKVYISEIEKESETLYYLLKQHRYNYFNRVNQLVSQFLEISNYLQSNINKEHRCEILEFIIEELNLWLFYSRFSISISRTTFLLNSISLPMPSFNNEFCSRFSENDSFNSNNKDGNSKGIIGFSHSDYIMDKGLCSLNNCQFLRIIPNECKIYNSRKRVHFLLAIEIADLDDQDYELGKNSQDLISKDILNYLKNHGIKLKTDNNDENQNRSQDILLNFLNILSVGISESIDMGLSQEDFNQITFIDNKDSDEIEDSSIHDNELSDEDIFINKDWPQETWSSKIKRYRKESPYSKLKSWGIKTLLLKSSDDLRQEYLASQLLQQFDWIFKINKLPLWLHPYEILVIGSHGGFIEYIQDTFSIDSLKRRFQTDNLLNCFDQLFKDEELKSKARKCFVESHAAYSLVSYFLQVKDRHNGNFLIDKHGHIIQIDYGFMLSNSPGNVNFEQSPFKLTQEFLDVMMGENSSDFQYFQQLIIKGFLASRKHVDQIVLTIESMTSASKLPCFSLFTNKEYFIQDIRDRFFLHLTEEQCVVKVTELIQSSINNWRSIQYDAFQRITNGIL
How it was run: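 Enzyme was pre-incubated with compound for 5 min at room temperature. The reaction was started with substrate mix at twice final strength (PI, ATP, Tris-HCl pH 7.5, DTT, 0.05% Triton X-100, MnCl2) and run 50 min at room temperature. ADP was measured by ADP-Glo luminescence. IC50s came from in-plate duplicate 10-point 3-fold dilutions, with DMSO and reference-inhibitor controls. The C. parvum enzymes (wild type and mutants) were full-length proteins expressed from baculovirus in Sf21 cells.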

Plasma stability [5] = assay type: in vitro ADME; conditions: mouse
How it was run: as §2

[6] = Stability in intestinal S9 fraction; assay type: in vitro ADME; conditions: human
How it was run: as §1

[7] = 2 weeks GLP rat toxicology study with toxicokinetics; assay type: in vivo; conditions: both, Wistar, plasma, po, 1000 mg/kg/day, EDI048 1000 mg/kg/day; for AUC(0-t): AUC0-8, rat
How it was run: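 Male and female Wistar rats were about 7–8 weeks old at receipt and 9–10 weeks old at the start of dosing. They were dosed for 2 weeks at 50, 250 and 1000 mg/kg/day, with toxicokinetic plasma sampling.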

[8] = In vivo pharmacokinetic analysis; conditions: male, Beagle, dog, plasma
How it was run: (§4)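 Animals were male C57BL/6 mice (8–10 weeks), Wistar rats (8–10 weeks) and beagle dogs (12–14 weeks). Each received oral and i.v. doses, with plasma sampling for PK parameters.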

[9] = 2 weeks GLP dog toxicology study with toxicokinetics; assay type: in vivo; conditions: both, beagle, dog, plasma, po, 1000 mg/kg/day, EDI048 1000 mg/kg/day; for AUC(0-t): AUC0-8, dog
[10] = Hepatocytes metabolic stability; assay type: in vitro ADME; conditions: human
How it was run: as §3

[11] = In vivo pharmacokinetic analysis; parameters: species or system mouse; conditions: male, C57BL/6, mouse, plasma
How it was run: as §4

HsPI(4)K, sequence (Q9UBF8 523-816 limits assumed): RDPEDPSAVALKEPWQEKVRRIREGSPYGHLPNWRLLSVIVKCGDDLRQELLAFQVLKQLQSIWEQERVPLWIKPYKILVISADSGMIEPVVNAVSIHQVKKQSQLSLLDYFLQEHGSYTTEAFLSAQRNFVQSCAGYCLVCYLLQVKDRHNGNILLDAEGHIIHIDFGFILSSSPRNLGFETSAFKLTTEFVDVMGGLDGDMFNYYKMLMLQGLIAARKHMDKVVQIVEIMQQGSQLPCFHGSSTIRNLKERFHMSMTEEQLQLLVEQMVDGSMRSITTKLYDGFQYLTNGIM

| SMILES | efficacy in the mouse model (C. parvum) | IC50 (HsPI(4)K) [nM] | Papp A→B (P-glycoprotein (MDR1); MDCK-MDR1) [×10⁻⁶ cm/s] | Papp B→A (P-glycoprotein (MDR1); MDCK-MDR1) [×10⁻⁶ cm/s] | efflux ratio (P-glycoprotein (MDR1); MDCK-MDR1) | half-life [1] [h] | half-life (Plasma stability [2]) [h] | Hepatocytes ER [3] [%] | half-life [3] [h] | solubility ([4]; FaSSIF) [µM] | solubility ([4]; pH 6.8, aqueous buffer) [µM] | CC50 at 96 h (Cytotoxicity assay) [nM] | IC50 (CpPI(4)K; CpPI(4)K IC50, 3 μM ATP) [nM] | IC50 (CpPI(4)K; CpPI(4)K IC50, running text) [nM] | half-life (Plasma stability [5]) [h] | half-life [6] [h] | AUC(0-t) ([7]; day 14) [ng·h/mL] | Cmax ([7]; day 14) [ng/mL] | Tmax ([7]; day 1) [h] | Tmax ([7]; day 14) [h] | further results |
| --- | --- | --- | --- | --- | --- | --- | --- | --- | --- | --- | --- | --- | --- | --- | --- | --- | --- | --- | --- | --- | --- |
| CCOC(=O)CN(C(=O)c1ccn2ncc(-c3ccc(C(=O)NC)cc3)c2c1)c1ccc(Cl)cc1 [Compound 1, ethyl N-(4-chlorophenyl)-N-(3-(4-(methylcarbamoyl)phenyl)pyrazolo[1,5-a]pyridine-5-carbonyl)glycinate] | highly efficacious | 1140 ± 296 | 7.89 | 7.4 | 0.94 | 2 | > 2 | 74 | 0.223 | 86 (≈ 42.2 µg/mL) | 31 (≈ 15.2 µg/mL) | 14700 | 7 ± 2 | 2 to 7 | 0.227 | 2 |  |  |  |  |  |
| CNC(=O)c1ccc(-c2cnn3ccc(C(=O)N(CC(=O)O)c4ccc(Cl)cc4)cc23)cc1 [Compound 2, N-(4-chlorophenyl)-N-(3-(4-(methylcarbamoyl)phenyl)pyrazolo[1,5-a]pyridine-5-carbonyl)glycine] | not efficacious in vivo | 135 ± 33 | 0.89 | 1.65 | 1.85 | > 4 | > 2 | 52 | 0.597 | 1000 (≈ 463 µg/mL) | 708 (≈ 328 µg/mL) | > 100000 | 2 | 2 to 7 | > 2 |  |  |  |  |  |  |
| COC(=O)c1cc(Cl)ccc1N(C)C(=O)c1ccn2ncc(-c3ccc(C(N)=O)cc3)c2c1 [Compound 5, methyl 2-(3-(4-carbamoylphenyl)-N-methylpyrazolo[1,5-a]pyridine-5-carboxamido)-5-chlorobenzoate] |  | 203 ± 47 | 2.55 | 15.7 | 6.15 | 1 | > 2 | 91 | 0.0667 | 147 (≈ 68 µg/mL) | 110 (≈ 50.9 µg/mL) | > 100000 | 5 ± 2 |  | > 2 | 1.77 |  |  |  |  |  |
| CNC(=O)c1ccc(-c2cnn3ccc(C(=O)N(C)c4ccc(Cl)c(C(=O)O)c4)cc23)cc1 [Compound 6, 2-chloro-5-(N-methyl-3-(4-(methylcarbamoyl)phenyl)pyrazolo[1,5-a]pyridine-5-carboxamido)benzoic acid] |  | 484 ± 119 | 0.56 |  | 1.86 | > 4 |  | 18 | > 2.92 |  |  | > 100000 | 31 ± 24 |  |  |  | 1430 | 242 | 1 | 3 | AUC(0-t) ([7]; day 1): 886 ng·h/mL; Papp B→A (P-glycoprotein (MDR1); MDCK-MDR1, Permeability B–A, MDCK MDR1, basolateral to apical): 1.04 ×10⁻⁶ cm/s; AUC ([8]; iv, 0.1 mg/kg): 0.0319 µM·h; AUC ([8]; po, 0.3 mg/kg): 0.0047 µM·h; Cmax ([8]; po, 0.3 mg/kg): 2 nM; AUC(0-t) ([9]; day 1): 205 ng·h/mL; AUC(0-t) ([9]; day 14): 301 ng·h/mL; Cmax ([9]; day 14): 72.8 ng/mL; Tmax ([9]; day 1): 1.2 h; Tmax ([9]; day 14): 1.15 h; solubility ([4]; pH 6.8, aqueous buffer, Solubility pH 6.8, pH 6.8): > 1000 µM; Hepatocytes ER [10]: 33%; half-life ([10]; hepatocytes): > 2.92 h; AUC ([11]; iv, 1 mg/kg): 1.19 µM·h; AUC ([11]; po, 10 mg/kg): 0.092 µM·h; Cmax ([11]; po, 10 mg/kg): 33.4 nM |
| COC(=O)c1cc(N(C)C(=O)c2ccn3ncc(-c4ccc(C(=O)O)cc4)c3c2)ccc1Cl [Compound 7, 4-(5-((4-chloro-3-(methoxycarbonyl)phenyl)(methyl)carbamoyl)pyrazolo[1,5-a]pyridin-3-yl)benzoic acid] |  | 11300 |  |  |  |  |  |  |  |  |  | > 100000 | 76 |  |  |  | 0.221 | 0.046 | 3 | 1 | AUC(0-t) ([9]; day 1): 642 ng·h/mL; AUC(0-t) ([9]; day 14): 1180 ng·h/mL; Cmax ([9]; day 14): 224 ng/mL; Tmax ([9]; day 1): 1.6 h; Tmax ([9]; day 14): 2.2 h |
